pIC50: −log10 of the molar value. Calls of active or inactive are those of the source. No cut-off for these calls is given here.
Assays:
[1] = system: MIA PaCa-2; assay: Cytotoxicity against human MIAPaCa2 after 24 hrs by MTT assay; assay type: cell-based; conditions: MIA PaCa-2, 24 h
Procedure, shortened: (§1)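 MIA PaCa-2 cells, 10^4 per well, attached overnight at 37 °C, 5% CO2; compounds in DMSO added (final DMSO 1% by vol.), 24 h exposure; viability by MTT assay.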

[2] = system: Candida albicans; assay: Antifungal activity against Candida albicans DAY185 assessed as lowest compound concentration causing =>80% reduction in cell viability after 48 hrs by XTT assay; assay type: organism-based
[3] = system: Candida albicans; assay: Antifungal activity against Candida albicans DAY185 assessed as inhibition of biofilm formation after 48 hrs by XTT assay; assay type: functional, organism-based
[4] = system: Candida albicans; assay: Antifungal activity against Candida albicans DAY185 assessed as truncated hyphae formation at 50 uM after 24 hrs by phase contrast microscopic analysis; assay type: functional, organism-based
Procedure, shortened: (§2)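 BHI overnight cells washed, suspended in PBS, seeded 1×10^6 cells/well, 37 °C 1 h; non-adherent cells washed off; RPMI 1640 with 2% glucose plus compound in DMSO (1% by vol.), 37 °C up to 24 h; germ tubes/hyphae scored by phase contrast microscopy (×200) at 2.5, 6 and 24 h.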

[5] = system: Candida albicans; assay: Antifungal activity against Candida albicans DAY185 assessed as inhibition of germ tube formation at 50 uM after 6 hrs by phase contrast microscopic analysis; assay type: functional, organism-based; procedure, shortened: as §2
[6] = system: Candida albicans; assay: Antifungal activity against Candida albicans DAY185 assessed as inhibition of hyphae formation at 50 uM after 6 hrs by phase contrast microscopic analysis; assay type: functional, organism-based; procedure, shortened: as §2
[7] = system: Candida albicans; assay: Antifungal activity against Candida albicans DAY185 assessed as inhibition of hyphae formation after 6 hrs by phase contrast microscopic analysis; assay type: functional, organism-based; procedure, shortened: as §2
[8] = system: Candida albicans; assay: Antifungal activity against Candida albicans DAY185 assessed as inhibition of biofilm formation at 0.2 to 100 uM administered 2 to 4 hrs after microbial seeding in 96-well microplate followed by 48 hrs incubation by XTT assay; assay type: functional, organism-based
Procedure, shortened: (§3)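 Time-of-addition variant of the biofilm assay: compound 100 to 0.2 μM added at -0.5, 0, 2, 4, 6 or 8 h after seeding in RPMI 1640/MOPS; at 48 h wells washed twice with PBS, biofilm quantified by XTT; triplicate in each of three trials; IC50 for 50% reduction of biofilm formation from curve fitting.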

[9] = system: Candida albicans; assay: Antifungal activity against Candida albicans DAY185 assessed as inhibition of biofilm formation at 0.2 to 100 uM administered 8 hrs after microbial seeding in 96-well microplate followed by 48 hrs incubation by XTT assay; assay type: functional, organism-based; procedure, shortened: as §3
[10] = system: MIA PaCa-2; assay: Cytotoxicity against human MIAPaCa2 up to 200 uM after 24 hrs by MTT assay; assay type: cell-based; conditions: mia paca-2, 24 h; procedure, shortened: as §1
[11] = system: Candida albicans; assay: Antifungal activity against Candida albicans DAY185 assessed as inhibition of biofilm formation at 0.2 to 100 uM administered 6 hrs after microbial seeding in 96-well microplate followed by 48 hrs incubation by XTT assay; assay type: functional, organism-based; procedure, shortened: as §3

SMILES	MIC [2] [µM]	pIC50 [3]	further results
CC1(C)C=Cc2c(ccc3c2[N+]([O-])=C2C3=C[C@@]34NC(=O)[C@]5(CCCN5C3=O)C[C@H]4C2(C)C)O1 [AVRAINVILLAMIDE]	> 200	4.36	pIC50 [1]: 4.95
CC(C)=CCC/C(C)=C/CC/C(C)=C/CO [FARNESOL]	> 200	3.89	
CC1(C)C=Cc2c(ccc3c2NC(=O)[C@@]32C[C@@]34NC(=O)[C@]5(CCCN5C3=O)C[C@H]4C2(C)C)O1 [NOTOAMIDE B]	> 200	3.96	
CC1(C)C=Cc2c(ccc3c4c([nH]c23)C(C)(C)[C@@H]2C[C@]35CCCN3C(=O)[C@]2(NC5=O)[C@H]4O)O1 [NOTOAMIDE R]	> 200	4.01	
CC1(C)C=Cc2c(ccc3c2NC(=O)[C@@]32[C@H](O)[C@@]34NC(=O)[C@]5(CCCN5C3=O)C[C@H]4C2(C)C)O1 [SCLEROTIAMIDE]	> 200	4.03	
CC1(C)C=Cc2c(ccc3c4c([nH]c23)C(C)(C)[C@@H]2C[C@]35CCCN3C(=O)[C@@]2(C4)NC5=O)O1 [STEPHACIDIN A]	> 200	4.26	
C/C=C/C=C/C=C/[C@H]1C[C@@H](O)CC(=O)[C@@H]1C [WAIKIALIDE A]	> 200	4.49	Activity [4]: Active; inhibition [5]: Active; inhibition [6]: Active; inhibition [7]: Dose-dependent effect
C/C=C/C=C/C=C/[C@H]1C[C@@H](O)C[C@@H](O)[C@@H]1C [WAIKIALIDE B]	> 200	4.01	
CC1(C)C=Cc2c(ccc3c2[N+]([O-])=C2C(C)(C)[C@@H]4C[C@]56CCCN5C(=O)[C@]4(NC6=O)[C@H]4N5C(=O)[C@@]67CCCN6C(=O)[C@@]56[C@H](c5c([nH]c8c9c(ccc58)OC(C)(C)C=C9)C(C)(C)[C@@H]6C7)[C@]234)O1 [WAIKIALOID A]	> 200	5.85	Activity [4]: Active; inhibition [8]: Active; inhibition [5]: Active; inhibition [9]: inactive; inhibition [6]: Active; inhibition [7]: Dose-dependent effect; inhibition [3]: Dose-dependent effect; Activity [10]: Non-toxic; inhibition [11]: inactive
CC1(C)C=Cc2c(ccc3c2[N+]([O-])=C2C(C)(C)[C@@H]4C[C@]56CCCN5C(=O)[C@]4(NC6=O)[C@H]4N5C(=O)[C@@]67CCCN6C(=O)[C@@]56[C@@H]([C@]234)[C@]2(O)C(=[N+]([O-])c3c2ccc2c3C=CC(C)(C)O2)C(C)(C)[C@@H]6C7)O1 [WAIKIALOID B]	> 200	4.33	pIC50 [1]: 5.09

Reference: ChEMBL document CHEMBL2040763, “Waikialoid A suppresses hyphal morphogenesis and inhibits biofilm development in pathogenic Candida albicans” (J Nat Prod, 2012)
